Results published in ChEMBL document CHEMBL1138555, “N-acylated and N,N'-diacylated imidazolidine-2-thione derivatives and N,N'-diacylated tetrahydropyrimidine-2(1H)-thione analogues: synthesis and antiproliferative activity” (Eur J Med Chem, 2009).

System: K562
Assay: Growth inhibition of human K562 cells after 48 hrs by sulforhodamine B assay
Format: functional
Details: K562, 48 h
Summary of the method: (§1)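 NCI screen panel. Five 10-fold concentrations from 10^-4 to 10^-8 M. Exposure for the last 48 h of a 72 h incubation. Growth estimated by sulforhodamine B protein assay. GI50 is the concentration giving 50% growth inhibition. Where that level was not reached or was exceeded, the value is given as above or below the highest or lowest concentration tested.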

Compound | GI50 [µM]
O=C(c1cc(Cl)cc(Cl)c1)N1CCN(C(=O)c2cc(Cl)cc(Cl)c2)C1=S | 4.8

System: A498
Assay: Growth inhibition of human A498 cells after 48 hrs by sulforhodamine B assay
Format: functional
Details: A498, 48 h
Summary of the method: as §1

Compound | GI50 [µM]
O=C(c1cc(Cl)cc(Cl)c1)N1CCN(C(=O)c2cc(Cl)cc(Cl)c2)C1=S | 15.5

System: PC-3
Assay: Growth inhibition of human PC3 cells after 48 hrs by sulforhodamine B assay
Format: functional
Details: PC-3, 48 h
Summary of the method: as §1

Compound | GI50 [µM]
O=C(c1cc(Cl)cc(Cl)c1)N1CCN(C(=O)c2cc(Cl)cc(Cl)c2)C1=S | 16.9

System: SF-268
Assay: Growth inhibition of human SF268 cells after 48 hrs by sulforhodamine B assay
Format: functional
Details: SF-268, 48 h
Summary of the method: as §1

Compound | GI50 [µM]
O=C(c1cc(Cl)cc(Cl)c1)N1CCN(C(=O)c2cc(Cl)cc(Cl)c2)C1=S | 14.1

System: U-251
Assay: Growth inhibition of human U251 cells after 48 hrs by sulforhodamine B assay
Format: functional
Details: U-251, 48 h
Summary of the method: (§2)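 NCI in vitro panel screen. Compounds tested at five 10-fold dilutions, 10^-4 to 10^-8 M. Cells in 96-well plates were exposed for the last 48 h of a 72 h incubation. Viability/growth was read by sulforhodamine B protein assay. GI50 is the concentration giving 50% growth inhibition. Values beyond the tested range are reported as greater or less than the maximum or minimum concentration.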

Compound | GI50 [µM]
O=C(c1cc(Cl)cc(Cl)c1)N1CCN(C(=O)c2cc(Cl)cc(Cl)c2)C1=S | 12.9

System: HCT-15
Assay: Growth inhibition of human HCT15 cells after 48 hrs by sulforhodamine B assay
Format: functional
Details: HCT-15, 48 h
Summary of the method: as §1

Compound | GI50 [µM]
O=C(c1cc(Cl)cc(Cl)c1)N1CCN(C(=O)c2cc(Cl)cc(Cl)c2)C1=S | 13.5

System: HCC 2998
Assay: Growth inhibition of human HCC2998 cells after 48 hrs by sulforhodamine B assay
Format: functional
Details: HCC 2998, 48 h
Summary of the method: as §1

Compound | GI50 [µM]
O=C(c1cc(Cl)cc(Cl)c1)N1CCN(C(=O)c2cc(Cl)cc(Cl)c2)C1=S | 16.7

System: HL-60(TB)
Assay: Growth inhibition of human HL-60(TB) cells after 48 hrs by sulforhodamine B assay
Format: functional
Details: HL-60, 48 h
Summary of the method: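 NCI 60-cell-line screen protocol: cells exposed to compound at five 10-fold dilutions from 10^-4 to 10^-8 M for the last 48 h of a 72 h incubation. Sulforhodamine B protein assay estimated viability/growth. GI50 (50% growth inhibition) derived; where not reached or exceeded, reported as greater or less than the highest or lowest concentration tested.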

Compound | GI50 [µM]
O=C(c1cc(Cl)cc(Cl)c1)N1CCN(C(=O)c2cc(Cl)cc(Cl)c2)C1=S | 3.3

System: ACHN
Assay: Growth inhibition of human ACHN cells after 48 hrs by sulforhodamine B assay
Format: functional
Details: not given
Summary of the method: as §1

Compound | GI50 [µM]
O=C(c1cc(Cl)cc(Cl)c1)N1CCN(C(=O)c2cc(Cl)cc(Cl)c2)C1=S | 17.4

System: MOLT-4
Assay: Growth inhibition of human MOLT4 cells after 48 hrs by sulforhodamine B assay
Format: functional
Details: MOLT-4, 48 h
Summary of the method: as §1

Compound | GI50 [µM]
O=C(c1cc(Cl)cc(Cl)c1)N1CCN(C(=O)c2cc(Cl)cc(Cl)c2)C1=S | 3.4

System: SK-MEL-2
Assay: Growth inhibition of human SK-MEL-2 cells after 48 hrs by sulforhodamine B assay
Format: functional
Details: SK-MEL-2, 48 h
Summary of the method: as §1

Compound | GI50 [µM]
O=C(c1cc(Cl)cc(Cl)c1)N1CCN(C(=O)c2cc(Cl)cc(Cl)c2)C1=S | 16.1

System: SN12C
Assay: Growth inhibition of human SN12C cells after 48 hrs by sulforhodamine B assay
Format: functional
Details: not given
Summary of the method: as §2

Compound | GI50 [µM]
O=C(c1cc(Cl)cc(Cl)c1)N1CCN(C(=O)c2cc(Cl)cc(Cl)c2)C1=S | 9

System: SNB-75
Assay: Growth inhibition of human SNB75 cells after 48 hrs by sulforhodamine B assay
Format: functional
Details: SNB-75, 48 h
Summary of the method: as §2

Compound | GI50 [µM]
O=C(c1cc(Cl)cc(Cl)c1)N1CCN(C(=O)c2cc(Cl)cc(Cl)c2)C1=S | 14.1

System: OVCAR-3
Assay: Growth inhibition of human OVCAR-3 cells after 48 hrs by sulforhodamine B assay
Format: functional
Details: OVCAR-3, 48 h
Summary of the method: as §1

Compound | GI50 [µM]
O=C(c1cc(Cl)cc(Cl)c1)N1CCN(C(=O)c2cc(Cl)cc(Cl)c2)C1=S | 10.2

System: OVCAR-8
Assay: Growth inhibition of human OVCAR8 cells after 48 hrs by sulforhodamine B assay
Format: functional
Details: OVCAR-8, 48 h
Summary of the method: as §1

Compound | GI50 [µM]
O=C(c1cc(Cl)cc(Cl)c1)N1CCN(C(=O)c2cc(Cl)cc(Cl)c2)C1=S | 15.3

System: BT-549
Assay: Growth inhibition of human BT549 cells after 48 hrs by sulforhodamine B assay
Format: functional
Details: BT-549, 48 h
Summary of the method: as §1

Compound | GI50 [µM]
O=C(c1cc(Cl)cc(Cl)c1)N1CCN(C(=O)c2cc(Cl)cc(Cl)c2)C1=S | 22.4

System: TK-10
Assay: Growth inhibition of human TK10 cells after 48 hrs by sulforhodamine B assay
Format: functional
Details: TK-10, 48 h
Summary of the method: as §2

Compound | GI50 [µM]
O=C(c1cc(Cl)cc(Cl)c1)N1CCN(C(=O)c2cc(Cl)cc(Cl)c2)C1=S | 10.7

System: RXF 393
Assay: Growth inhibition of human RXF393 cells after 48 hrs by sulforhodamine B assay
Format: functional
Details: RXF 393, 48 h
Summary of the method: as §1

Compound | GI50 [µM]
O=C(c1cc(Cl)cc(Cl)c1)N1CCN(C(=O)c2cc(Cl)cc(Cl)c2)C1=S | 12.7

System: HCT-116
Assay: Growth inhibition of human HCT116 cells after 48 hrs by sulforhodamine B assay
Format: functional
Details: HCT-116, 48 h
Summary of the method: as §1

Compound | GI50 [µM]
O=C(c1cc(Cl)cc(Cl)c1)N1CCN(C(=O)c2cc(Cl)cc(Cl)c2)C1=S | 16.9
